Reference: paper PMC5180416 (Journal of the American Chemical Society, 2012)
Read-outs that look alike come from different tables or passages of the source. Peptide text beside a SMILES is read from it.

Tests used:
WDR5 = WDR5 (Homo sapiens, UniProt P61964); assay: Fluorescence-polarization; assay type: binding; conditions: for decrease in binding affinity to WDR5 (times) compared to ARA (Ac-ARA-NH2) / improvement in binding affinity to WDR5 (times more potent) compared to ARA (Ac-ARA-NH2): relative to ARA peptide; for weakening of binding to WDR5 (times) compared to Val and Abu at Ala1: relative to Val and Abu
[1] = molecular target: MLL1 core complex (MLL1/WDR5/RbBP5/ASH2L) (Homo sapiens, UniProt P61964); assay: In vitro H3K4 histone methyltransferase; assay type: biochemical; conditions: for inhibition of MLL1 HMT activity, result in words: up to 400 μM
HoxA9 = assay: qRT-PCR analysis of HoxA9 expression in MLL1-AF9 transduced bone marrow cells; assay type: cell-based; conditions: 96 h, MLL1-AF9 transduced murine cells
Outline: (§1)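 Murine bone marrow cells transduced with MLL1-AF9 were exposed for 96 h to test compound (25 or 50 μM), a control compound (50 μM) or mock, all at 0.2% final DMSO. Total RNA was extracted (Trizol plus column kit) and cDNA made by random priming. SYBR real-time PCR used gene-specific primers for HoxA9, Meis1 and GAPDH. Expression is relative to mock after normalizing to GAPDH or total input RNA; unpaired t test versus mock.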

K562 cells [2] = assay: Cell growth, CellTiter-Glo Luminescent Cell Viability Assay; assay type: cell-based; conditions: 7 days
Outline: (§2)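 Cells grown in RPMI 1640 with 10% FBS and penicillin-streptomycin at 37 °C, 5% CO2. Seeded at 5 × 10^5 cells per well and exposed to test compound or 0.2% DMSO vehicle for 7 days. Medium was changed and compound resupplied every 2 days. CellTiter-Glo reagent added, 2 min shaking to lyse, 10 min at room temperature, then luminescence read.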

K562 cells [3] = assay: Annexin V-propidium iodide apoptosis assay; assay type: cell-based; conditions: K562, up to 50 μM, 96 h
KOPN8 cells = assay: Cell growth, CellTiter-Glo Luminescent Cell Viability Assay; assay type: cell-based; conditions: 7 days
Outline: as §2

Meis-1 = assay: qRT-PCR analysis of Meis-1 expression in MLL1-AF9 transduced bone marrow cells; assay type: cell-based; conditions: 50 μM, 96 h, MLL1-AF9 transduced murine cells
Outline: as §1

MV4;11 cells [4] = assay: Annexin V-propidium iodide apoptosis assay; assay type: cell-based; conditions: MV4;11, 50 μM, 96 h
MV4;11 cells [5] = assay: Cell growth, CellTiter-Glo Luminescent Cell Viability Assay; assay type: cell-based; conditions: 7 days
Outline: as §2

GAPDH = assay: qRT-PCR analysis of GAPDH; assay type: cell-based; conditions: 96 h, MLL1-AF9 transduced murine cells
Outline: as §1

In the case of `CC(=O)N[C@@H](CS)C(=O)N[C@@H](CCCNC(=N)N)C(=O)N[C@@H](C)C(N)=O` [Compound 1d] (Ac-Cys-Arg-Ala-NH2), the “decrease in binding affinity to WDR5 (times) compared to ARA (Ac-ARA-NH2)” value (“decrease in binding affinity … (Ac-ARA-NH2)” for short) (WDR5) is reported as 3.

For `CC(=O)N[C@@H](C)C(=O)N[C@@H](CCCNC(=N)N)C(=O)NCC(N)=O` [Compound 3a] (Ac-Ala-Arg-Gly-NH2), the “decrease in binding affinity … (Ac-ARA-NH2)” value (WDR5) was over 10.

With `CC(=O)N[C@H](C(=O)N[C@@H](CCCNC(=N)N)C(=O)N[C@@H](C)C(N)=O)[C@@H](C)O` [Compound 1j] (Ac-Thr-Arg-Ala-NH2) the “decrease in binding affinity … (Ac-ARA-NH2)” value (WDR5) was 5 and the “weakening of binding to WDR5 (times) compared to Val and Abu at Ala1” value (WDR5) was “approximately 10”.

`CCCC[C@H](NC(=O)[C@H](C)NC(C)=O)C(=O)N[C@@H](C)C(N)=O` [Compound 2a] was tested, and the IC50 (WDR5) was over 300 µM, the Ki (WDR5) was over 65 µM and the “binding to WDR5, result in words” value (WDR5; FP-based competitive binding) was “complete loss of binding”.

In the case of `CC(=O)N[C@H](C(=O)N[C@@H](CCCNC(=N)N)C(=O)N[C@H](C(N)=O)C(C)C)C1CCCC1` [Compound 4i], the “decrease in binding affinity to WDR5 (times less potent) compared to 3c” value (WDR5; relative to 3c) is reported as 15.

In the case of `CC(=O)N[C@@H](C)C(=O)N[C@@H](CCCNC(N)=O)C(=O)N[C@@H](C)C(N)=O` [Compound 2d], the “binding to WDR5, result in words” value (WDR5; FP-based competitive binding) is reported as “fails to bind to WDR5” and the “inhibition of MLL1 HMT activity, result in words” value (from here on “inhibition of MLL1 HMT activity”) [1] is reported as “fail to inhibit the MLL1 HMT activity”.

`CC(=O)N[C@@H](C)C(=O)N[C@@H](CCCNC(=N)N)C(=O)N[C@@H](C)C(N)=O` [ARA, Ac-ARA-NH2] (Ac-Ala-Arg-Ala-NH2) gave an IC50 [1] of 141 ± 52 µM.

With `CC(=O)N[C@@H](C)C(=O)N[C@@H](CCCCN)C(=O)N[C@@H](C)C(N)=O` [Compound 2c] (Ac-Ala-Lys-Ala-NH2) the IC50 (WDR5) was over 300 µM, the Ki (WDR5) was over 65 µM and the “binding to WDR5, result in words” value (WDR5; FP-based competitive binding) was “inactive”.

In the case of `CC(=O)N[C@H](C(=O)N[C@@H](CCCNC(=N)N)C(=O)N[C@H](C(N)=O)C(C)C)c1ccccc1` [Compound 4j], the “decrease in binding affinity to WDR5 (times less potent) compared to 3c” value (WDR5; relative to 3c) is reported as 50.

With `CC(=O)NCC(=O)N[C@@H](CCCNC(=N)N)C(=O)N[C@@H](C)C(N)=O` [Compound 1a] (Ac-Gly-Arg-Ala-NH2) the “decrease in binding affinity … (Ac-ARA-NH2)” value (WDR5) was over 100 and the “inhibition of MLL1 HMT activity” value [1] was “fail to inhibit the MLL1 HMT activity”.

For `CC(=O)N[C@@H](Cc1ccccc1)C(=O)N[C@@H](CCCNC(=N)N)C(=O)N[C@@H](C)C(N)=O` [Compound 1h] (Ac-Phe-Arg-Ala-NH2), the “decrease in binding affinity … (Ac-ARA-NH2)” value (WDR5) was 3–6 and the “inhibition of MLL1 HMT activity” value [1] was “fail to inhibit the MLL1 HMT activity”.

With `CC(=O)N[C@@H](C)C(=O)N[C@@H](CCCNC(=N)N)C(=O)N[C@@H](CCC(=O)O)C(N)=O` [Compound 3j] (Ac-Ala-Arg-Glu-NH2) the “decrease in binding affinity … (Ac-ARA-NH2)” value (WDR5) was over 100.

In the case of `CC(=O)N[C@@H](Cc1c[nH]cn1)C(=O)N[C@@H](CCCNC(=N)N)C(=O)N[C@@H](C)C(N)=O` [Compound 1g] (Ac-His-Arg-Ala-NH2), the “decrease in binding affinity … (Ac-ARA-NH2)” value (WDR5) is reported as 3–6.

With `CCC(CC)(NC(=O)C(C)C)C(=O)N[C@@H](CCCN=C(N)N)C(=O)NC1(C(=O)NC(c2ccc(F)cc2)c2ccc(F)cc2)CCCC1` [MM-102] the “reduction in HoxA9 gene expression compared with Mock” value (HoxA9; 25 μM) was “Approximately 50%”, the “reduction in HoxA9 gene expression compared with Mock” value (HoxA9; 50 μM) was about 70% and the “improvement in binding affinity to WDR5 (times more potent) compared to ARA (Ac-ARA-NH2)” value (from here on “improvement … compared to ARA (Ac-ARA-NH2)”) (WDR5) was over 200. The “effect on cell growth, in words” value (K562 cells [2]; K562 (BCR-ABL, no MLL1 fusion), up to 50 μM) was “no effect”, the “effect on cell growth, in words” value (K562 cells [2]; K562, 75 μM) was “minimal effect” and the “cells undergoing cell death” value (K562 cells [3]) was under 10%. For the same compound, the “cell growth inhibition, in words” value (KOPN8 cells; KOPN8, 75 μM) was “completely inhibits cell growth”, the IC50 (KOPN8 cells; read-out: cell growth inhibition IC50, KOPN8 (MLL1-ENL)) was 25 µM and the “decrease in Meis-1 expression” value (Meis-1) was 40%. The “cells undergoing cell death” value (MV4;11 cells [4]) was over 75%, the “cell growth inhibition, in words” value (MV4;11 cells [5]; MV4;11, 75 μM) was “completely inhibits cell growth” and the IC50 (MV4;11 cells [5]; read-out: cell growth inhibition IC50, MV4;11 (MLL1-AF4)) was 25 µM. For the same compound, the “effect on expression of GAPDH, in words” value (GAPDH) was “did not affect the expression of GAPDH”.

For `CC(=O)N[C@@H](C)C(=O)N[C@@H](CCCNC(=N)N)C(=O)N[C@H](C(N)=O)[C@@H](C)O` [Compound 3i] (Ac-Ala-Arg-Thr-NH2), the “reduction of binding affinity to WDR5 (fold) compared to 3b” value (WDR5; relative to 3b) was 3 and the “improvement … compared to ARA (Ac-ARA-NH2)” value (WDR5) was 5.

In the case of `CC(=O)N[C@@H](C)C(=O)N[C@@H](CCCNC(=N)N)C(=O)N[C@@H](CO)C(N)=O` [Compound 3h] (Ac-Ala-Arg-Ser-NH2), the “decrease in binding affinity … (Ac-ARA-NH2)” value (WDR5) is reported as 3.

In the case of `CC[C@H](NC(C)=O)C(=O)N[C@@H](CCCNC(=N)N)C(=O)N[C@@H](C)C(N)=O` [Compound 1b], the “improvement … compared to ARA (Ac-ARA-NH2)” value (WDR5) is reported as 2.

With `CC(=O)N[C@@H](C)C(=O)N[C@@H](CCCN)C(=O)N[C@@H](C)C(N)=O` [Compound 2b] the IC50 (WDR5) was over 300 µM, the Ki (WDR5) was over 65 µM and the “binding to WDR5, result in words” value (WDR5; FP-based competitive binding) was “complete loss of binding”.

In the case of `CC(=O)N[C@@H](C)C(=O)N[C@@H](CCCNC(=N)N)C(=O)N[C@H](C(N)=O)C(C)C` [Compound 3c] (Ac-Ala-Arg-Val-NH2), the “improvement … compared to ARA (Ac-ARA-NH2)” value (WDR5) is reported as 5.

`CC[C@H](NC(=O)[C@H](CCCNC(=N)N)NC(=O)[C@H](C)NC(C)=O)C(N)=O` [Compound 3b] was tested, and the “improvement … compared to ARA (Ac-ARA-NH2)” value (WDR5) was 20.

In the case of `CCC(CC)(NC(C)=O)C(=O)N[C@@H](CCCNC(=N)N)C(=O)N[C@H](C(N)=O)C(C)C` [Compound 4f], the “times more potent than 3c in binding to WDR5” value (WDR5; relative to 3c) is reported as 5.

`CCC(CC)(NC(=O)C(C)C)C(=O)N[C@@H](CCCNC(=N)N)C(=O)NC1(C(=O)NC(c2ccc(Cl)cc2)c2ccc(Cl)cc2)CCCC1` [MM-103] showed a Ki (WDR5; read-out: Ki ± SD, binding affinity to WDR5, FP-based competitive binding) of under 0.001 µM.

With `CC(=O)N[C@H](C(=O)N[C@@H](CCCNC(=N)N)C(=O)N[C@@H](C)C(N)=O)C(C)C` [Compound 1c] (Ac-Val-Arg-Ala-NH2) the “improvement … compared to ARA (Ac-ARA-NH2)” value (WDR5) was 2.

`CC(=O)N[C@@H](CO)C(=O)N[C@@H](CCCNC(=N)N)C(=O)N[C@@H](C)C(N)=O` [Compound 1i] (Ac-Ser-Arg-Ala-NH2) was tested, and the “decrease in binding affinity … (Ac-ARA-NH2)” value (WDR5) was 5 and the “weakening of binding to WDR5 (times) compared to Val and Abu at Ala1” value (WDR5) was “approximately 10”.
